System: patients with advanced solid tumors
Test: Toxicity by grade
Format: in vivo, human
Details: first cycle including veliparib with carboplatin and paclitaxel, n=73
Summary of the method: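 Adverse events were tabulated descriptively as maximum grade in three groups: the chemotherapy-only lead-in cycle, the first veliparib-containing cycle, and all cycles. CBC and serum chemistry including liver function tests were drawn weekly during cycles 1–2, then at the start of every cycle. Veliparib was oral, twice daily on days 1–7; carboplatin/paclitaxel were IV every 21 days.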

Compound: C[C@]1(c2nc3c(C(N)=O)cccc3[nH]2)CCCN1 [veliparib]
- Alanine aminotransferase increased, Any Grade: 2 (3) number of patients (%)
- Alanine aminotransferase increased, Grade 1: 2 (3) number of patients (%)
- Alanine aminotransferase increased, Grade 2: 0 number of patients (%)
- Alanine aminotransferase increased, Grade 3: 0 number of patients (%)
- Alanine aminotransferase increased, Grade 4: 0 number of patients (%)
- Alkaline phosphatase increased, Any Grade: 2 (3) number of patients (%)
- Alkaline phosphatase increased, Grade 1: 1 (1) number of patients (%)
- Alkaline phosphatase increased, Grade 2: 1 (1) number of patients (%)
- Alkaline phosphatase increased, Grade 3: 0 number of patients (%)
- Alkaline phosphatase increased, Grade 4: 0 number of patients (%)
- Allergic reaction, Any Grade: 3 (4) number of patients (%)
- Allergic reaction, Grade 1: 2 (3) number of patients (%)
- Allergic reaction, Grade 2: 0 number of patients (%)
- Allergic reaction, Grade 3: 0 number of patients (%)
- Allergic reaction, Grade 4: 1 (1) number of patients (%)
- Alopecia, Any Grade: 17 (23) number of patients (%)
- Alopecia, Grade 1: 13 (18) number of patients (%)
- Alopecia, Grade 2: 4 (5) number of patients (%)
- Alopecia, Grade 3: 0 number of patients (%)
- Alopecia, Grade 4: 0 number of patients (%)
- Anemia, Any Grade: 24 (33) number of patients (%)
- Anemia, Grade 1: 4 (5) number of patients (%)
- Anemia, Grade 2: 18 (25) number of patients (%)
- Anemia, Grade 3: 2 (3) number of patients (%)
- Anemia, Grade 4: 0 number of patients (%)
- Anorexia, Any Grade: 4 (5) number of patients (%)
- Anorexia, Grade 1: 4 (5) number of patients (%)
- Anorexia, Grade 2: 0 number of patients (%)
- Anorexia, Grade 3: 0 number of patients (%)
- Anorexia, Grade 4: 0 number of patients (%)
- Anxiety, Any Grade: 1 (1) number of patients (%)
- Anxiety, Grade 1: 1 (1) number of patients (%)
- Anxiety, Grade 2: 0 number of patients (%)
- Anxiety, Grade 3: 0 number of patients (%)
- Anxiety, Grade 4: 0 number of patients (%)
- Any adverse event, Any Grade: 67 (92) number of patients (%)
- Any adverse event, Grade 1: 57 (78) number of patients (%)
- Any adverse event, Grade 2: 46 (63) number of patients (%)
- Any adverse event, Grade 3: 34 (47) number of patients (%)
- Any adverse event, Grade 4: 26 (36) number of patients (%)
- Arthralgia, Any Grade: 6 (8) number of patients (%)
- Arthralgia, Grade 1: 5 (7) number of patients (%)
- Arthralgia, Grade 2: 1 (1) number of patients (%)
- Arthralgia, Grade 3: 0 number of patients (%)
- Arthralgia, Grade 4: 0 number of patients (%)
- Aspartate aminotransferase increased, Any Grade: 2 (3) number of patients (%)
- Aspartate aminotransferase increased, Grade 1: 2 (3) number of patients (%)
- Aspartate aminotransferase increased, Grade 2: 0 number of patients (%)
- Aspartate aminotransferase increased, Grade 3: 0 number of patients (%)
- Aspartate aminotransferase increased, Grade 4: 0 number of patients (%)
- Blood bilirubin increased, Any Grade: 1 (1) number of patients (%)
- Blood bilirubin increased, Grade 1: 1 (1) number of patients (%)
- Blood bilirubin increased, Grade 2: 0 number of patients (%)
- Blood bilirubin increased, Grade 3: 0 number of patients (%)
- Blood bilirubin increased, Grade 4: 0 number of patients (%)
- Bone pain, Any Grade: 1 (1) number of patients (%)
- Bone pain, Grade 1: 1 (1) number of patients (%)
- Bone pain, Grade 2: 0 number of patients (%)
- Bone pain, Grade 3: 0 number of patients (%)
- Bone pain, Grade 4: 0 number of patients (%)
- Chills, Any Grade: 1 (1) number of patients (%)
- Chills, Grade 1: 1 (1) number of patients (%)
- Chills, Grade 2: 0 number of patients (%)
- Chills, Grade 3: 0 number of patients (%)
- Chills, Grade 4: 0 number of patients (%)
- Constipation, Any Grade: 6 (8) number of patients (%)
- Constipation, Grade 1: 4 (5) number of patients (%)
- Constipation, Grade 2: 2 (3) number of patients (%)
- Constipation, Grade 3: 0 number of patients (%)
- Constipation, Grade 4: 0 number of patients (%)
- Cough, Any Grade: 2 (3) number of patients (%)
- Cough, Grade 1: 2 (3) number of patients (%)
- Cough, Grade 2: 0 number of patients (%)
- Cough, Grade 3: 0 number of patients (%)
- Cough, Grade 4: 0 number of patients (%)
- Creatinine increased, Any Grade: 3 (4) number of patients (%)
- Creatinine increased, Grade 1: 3 (4) number of patients (%)
- Creatinine increased, Grade 2: 0 number of patients (%)
- Creatinine increased, Grade 3: 0 number of patients (%)
- Creatinine increased, Grade 4: 0 number of patients (%)
- Cytokine release syndrome, Any Grade: 1 (1) number of patients (%)
- Cytokine release syndrome, Grade 1: 0 number of patients (%)
- Cytokine release syndrome, Grade 2: 1 (1) number of patients (%)
- Cytokine release syndrome, Grade 3: 0 number of patients (%)
- Cytokine release syndrome, Grade 4: 0 number of patients (%)
- Dehydration, Any Grade: 1 (1) number of patients (%)
- Dehydration, Grade 1: 0 number of patients (%)
- Dehydration, Grade 2: 1 (1) number of patients (%)
- Dehydration, Grade 3: 0 number of patients (%)
- Dehydration, Grade 4: 0 number of patients (%)
- Diarrhea, Any Grade: 5 (7) number of patients (%)
- Diarrhea, Grade 1: 5 (7) number of patients (%)
- Diarrhea, Grade 2: 0 number of patients (%)
- Diarrhea, Grade 3: 0 number of patients (%)
- Diarrhea, Grade 4: 0 number of patients (%)
- Dizziness, Any Grade: 3 (4) number of patients (%)
- Dizziness, Grade 1: 3 (4) number of patients (%)
- Dizziness, Grade 2: 0 number of patients (%)
- Dizziness, Grade 3: 0 number of patients (%)
- Dizziness, Grade 4: 0 number of patients (%)
- Dry mouth, Any Grade: 2 (3) number of patients (%)
- Dry mouth, Grade 1: 2 (3) number of patients (%)
- Dry mouth, Grade 2: 0 number of patients (%)
- Dry mouth, Grade 3: 0 number of patients (%)
- Dry mouth, Grade 4: 0 number of patients (%)
- Dysesthesia, Any Grade: 1 (1) number of patients (%)
- Dysesthesia, Grade 1: 1 (1) number of patients (%)
- Dysesthesia, Grade 2: 0 number of patients (%)
- Dysesthesia, Grade 3: 0 number of patients (%)
- Dysesthesia, Grade 4: 0 number of patients (%)
- Dysgeusia, Any Grade: 2 (3) number of patients (%)
- Dysgeusia, Grade 1: 2 (3) number of patients (%)
- Dysgeusia, Grade 2: 0 number of patients (%)
- Dysgeusia, Grade 3: 0 number of patients (%)
- Dysgeusia, Grade 4: 0 number of patients (%)
- Dyspepsia, Any Grade: 3 (4) number of patients (%)
- Dyspepsia, Grade 1: 2 (3) number of patients (%)
- Dyspepsia, Grade 2: 1 (1) number of patients (%)
- Dyspepsia, Grade 3: 0 number of patients (%)
- Dyspepsia, Grade 4: 0 number of patients (%)
- Dysphagia, Any Grade: 2 (3) number of patients (%)
- Dysphagia, Grade 1: 2 (3) number of patients (%)
- Dysphagia, Grade 2: 0 number of patients (%)
- Dysphagia, Grade 3: 0 number of patients (%)
- Dysphagia, Grade 4: 0 number of patients (%)
- Dyspnea, Any Grade: 3 (4) number of patients (%)
- Dyspnea, Grade 1: 2 (3) number of patients (%)
- Dyspnea, Grade 2: 1 (1) number of patients (%)
- Dyspnea, Grade 3: 0 number of patients (%)
- Dyspnea, Grade 4: 0 number of patients (%)
- Edema limbs, Any Grade: 3 (4) number of patients (%)
- Edema limbs, Grade 1: 3 (4) number of patients (%)
- Edema limbs, Grade 2: 0 number of patients (%)
- Edema limbs, Grade 3: 0 number of patients (%)
- Edema limbs, Grade 4: 0 number of patients (%)
- Erythema multiforme, Any Grade: 1 (1) number of patients (%)
- Erythema multiforme, Grade 1: 0 number of patients (%)
- Erythema multiforme, Grade 2: 1 (1) number of patients (%)
- Erythema multiforme, Grade 3: 0 number of patients (%)
- Erythema multiforme, Grade 4: 0 number of patients (%)
- Esophagitis, Any Grade: 1 (1) number of patients (%)
- Esophagitis, Grade 1: 1 (1) number of patients (%)
- Esophagitis, Grade 2: 0 number of patients (%)
- Esophagitis, Grade 3: 0 number of patients (%)
- Esophagitis, Grade 4: 0 number of patients (%)
- Fatigue, Any Grade: 27 (37) number of patients (%)
- Fatigue, Grade 1: 18 (24) number of patients (%)
- Fatigue, Grade 2: 5 (7) number of patients (%)
- Fatigue, Grade 3: 4 (5) number of patients (%)
- Fatigue, Grade 4: 0 number of patients (%)
- Febrile neutropenia, Any Grade: 5 (7) number of patients (%)
- Febrile neutropenia, Grade 1: 0 number of patients (%)
- Febrile neutropenia, Grade 2: 0 number of patients (%)
- Febrile neutropenia, Grade 3: 3(4) number of patients (%)
- Febrile neutropenia, Grade 4: 2 (3) number of patients (%)
- Fever, Any Grade: 3 (4) number of patients (%)
- Fever, Grade 1: 2 (3) number of patients (%)
- Fever, Grade 2: 0 number of patients (%)
- Fever, Grade 3: 1 (1) number of patients (%)
